Data on eleven molecules can be found in ChEMBL document CHEMBL2434950 (Eur J Med Chem, 2013).

For series [1], the system named is Toxoplasma gondii. Description: Antiparasitic activity against Toxoplasma gondii tachyzoites by fluorescence assay. The class given is functional. Particulars: read-out: ED50 (the source's name). The gist of the method: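 Red fluorescent protein-expressing tachyzoites were filtered (3 µm) and needle-passed, then seeded at 4×10^4/well onto confluent hTERT monolayers in DMEM-HG with 1% FBS, 2 mM glutamine and 1 mM pyruvate, at 37 °C. Drugs were serially diluted in the same medium. Plates were read daily from the bottom (ex 544/em 590 nm). EC50 came from the fit I = Imax·C/(EC50 + C), Imax 100%. Three experiments, each in triplicate.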

A short description of series [2]: Cytotoxicity against african green monkey Vero cells by Alamar blue assay. The class given is cell-based. The note with it: chlorocebus sabaeus, read-out: ED50 (the source's name). (The colour change of resazurin is a common sign of viable cells or microbes.)
Series [3] has as its system Trypanosoma cruzi. The experiment in a line: Antiparasitic activity against Trypanosoma cruzi amastigotes after 3 days by fluorescence assay. The class given is functional. Particulars: 72 h, read-out: ED50 (the source's name). The method, boiled down: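 Gamma-irradiated (2000 Rads) Vero cells, 3.4×10^4/well in RPMI with 10% FBS, were kept overnight at 35 °C, 7% CO2. […] Serial dilutions were added at 5 concentrations up to 20 or 25 µM, each in quadruplicate, with a benznidazole control. Fluorescence was read at day 3, and IC50 was derived by non-linear regression.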

In series [4] the test system is Trypanosoma cruzi. Description: Ratio of compound ED50 to WC-9 ED50 for Trypanosoma cruzi amastigotes after 3 days by fluorescence assay. The format is functional.
Series [5] deals with Toxoplasma gondii. Description: Antiparasitic activity against Toxoplasma gondii tachyzoites at 10 uM by fluorescence assay. The class given is functional.
A short description of series [6]: Non-competitive inhibition of glycosomal Trypanosoma cruzi SQS.
Series [7] deals with Trypanosoma cruzi. The experiment in a line: Antiparasitic activity against Trypanosoma cruzi EP epimastigotes. The class given is functional.
Series [8] in a line: Non-competitive inhibition of mitochondrial Trypanosoma cruzi SQS.

Each structure is given as a SMILES string. ≈ marks a conversion by molar mass, not a printed value.

Regarding `O=[N+]([O-])c1cccc(Oc2ccc(OCCOC3CCCCO3)cc2)c1` (stereo not given), the EC50 in the series with Toxoplasma gondii [1] was 3.28 µM; in the series with Trypanosoma cruzi [3] it was greater than 10 µM. Moreover, the CC50 in series [2] is greater than 50 µM.
Regarding `N#CSCCOc1ccc(Oc2cccc([N+](=O)[O-])c2)cc1`, the EC50 with Toxoplasma gondii [1] was 2.03 µM; with Trypanosoma cruzi [3], 5.2 µM. For the same molecule, in series [2], the CC50 was greater than 50 µM. In addition, in the series on Trypanosoma cruzi [4], the Ratio ED50 turned out to be 1.04.
Consider `COc1ccc(Oc2ccc(OCCSC#N)cc2)cc1`, for which the EC50 was found to be 3.81 µM in the series on Toxoplasma gondii [1] and 6.1 µM in the series on Trypanosoma cruzi [3]. The CC50 in series [2] was greater than 100 µM.
The matching figures for `COc1cccc(Oc2ccc(OCCSC#N)cc2)c1`: 6.7 µM, 4.5 µM and greater than 50 µM.
Take `c1cncc(Oc2ccc(OCCOC3CCCCO3)cc2)c1` (stereo not given): the Activity in the series on Toxoplasma gondii [5] is 3.25%. The CC50 in series [2] was greater than 50 µM. Besides, the EC50 in the series with Trypanosoma cruzi [3] was greater than 10 µM.
For `N#CSCCOc1ccc(Oc2cccnc2)cc1`, the EC50 in the series on Toxoplasma gondii [1] turned out to be 7.5 µM; with Trypanosoma cruzi [3], 7.4 µM. For the same molecule, the CC50 in series [2] is greater than 50 µM.
The matching figures for `N#CSCCOc1cccc(Oc2ccccc2)c1`: 3.95 µM, 11.2 µM and greater than 50 µM.
The matching figures for `COc1ccc(Oc2cccc(OCCSC#N)c2)cc1`: 2.93 µM, 10.1 µM and greater than 50 µM.
With `N#CSCCOc1ccc(Oc2ccccc2)cc1`, the IC50 (usually the midpoint of a concentration-inhibition curve) turned out to be 0.088 µM in series [6] and 0.129 µM in series [8]. Also, the Ki – broadly, a dissociation constant, usually derived from enzyme kinetics or from competition with a known ligand – is 0.088 µM in series [6] and 0.129 µM in series [8]. In addition, in the series on Trypanosoma cruzi [7], the MIC (in general, the lowest concentration that inhibits growth of the organism) is 1 µM (≈ 0.271 µg/mL). The values for the EC50 with Toxoplasma gondii [1] and in the series with Trypanosoma cruzi [3] were 4.8 µM and 5 µM, respectively. Also, in series [2], the CC50 was greater than 50 µM.
For the molecule `O=C1C(O)=C([C@H]2CC[C@H](c3ccc(Cl)cc3)CC2)C(=O)c2ccccc21` [ATOVAQUONE], in the series with Toxoplasma gondii [1], the EC50 was determined as 0.032 µM.
Regarding `O=C(Cn1ccnc1[N+](=O)[O-])NCc1ccccc1` [BENZNIDAZOLE], in the series with Trypanosoma cruzi [3], the EC50 amounted to 1.75 µM.
